According to ChEMBL document CHEMBL1144694, “Identification of 4-(4-aminopiperidin-1-yl)-7H-pyrrolo[2,3-d]pyrimidines as selective inhibitors of protein kinase B through fragment elaboration” (J Med Chem, 2008):

Tests used:
[1] = Inhibition of recombinant catalytic subunit PKA by radiometric filter binding assay
[2] = Growth inhibition of human PC3M cells by SRB assay; format: functional, cell-based; conditions: PC-3M
[3] = target: RAC-beta serine/threonine-protein kinase (Homo sapiens, UniProt P31751); experiment: Inhibition of PKBbeta recombinant by radiometric filter binding assay
[4] = Selectivity for PKBbeta over PKA
[5] = Growth inhibition of human U87MG cells by SRB assay; format: functional, cell-based, U-87MG ATCC; conditions: U-87 MG
[6] = Cmax in BALB/c mouse at 25 mg/kg, iv; format: ADME, organism-based; design: dose 25 mg/kg, route intravenous; conditions: in vivo
Procedure, shortened: (§1)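 Female BALB/c mice dosed at 25 mg kg^-1 intravenously or orally, compound in 10% DMSO 0.1% Tween-20 in saline. Plasma concentrations measured over time to derive T1/2, Tmax, Cmax, AUC, Vss and plasma clearance.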

[7] = Tmax in BALB/c mouse at 25 mg/kg, po; format: ADME, organism-based; design: dose 25 mg/kg, route oral; conditions: in vivo; procedure, shortened: as §1
[8] = target: T1, Ribosomal protein S6 kinase beta-1 (Homo sapiens, UniProt P23443); experiment: Inhibition of p70S6K by radiometric filter binding assay
Procedure, shortened: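 IC50 for p70S6K kinase activity measured in a radiometric filter binding assay.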
Target sequence in this assay (P23443 whole entry): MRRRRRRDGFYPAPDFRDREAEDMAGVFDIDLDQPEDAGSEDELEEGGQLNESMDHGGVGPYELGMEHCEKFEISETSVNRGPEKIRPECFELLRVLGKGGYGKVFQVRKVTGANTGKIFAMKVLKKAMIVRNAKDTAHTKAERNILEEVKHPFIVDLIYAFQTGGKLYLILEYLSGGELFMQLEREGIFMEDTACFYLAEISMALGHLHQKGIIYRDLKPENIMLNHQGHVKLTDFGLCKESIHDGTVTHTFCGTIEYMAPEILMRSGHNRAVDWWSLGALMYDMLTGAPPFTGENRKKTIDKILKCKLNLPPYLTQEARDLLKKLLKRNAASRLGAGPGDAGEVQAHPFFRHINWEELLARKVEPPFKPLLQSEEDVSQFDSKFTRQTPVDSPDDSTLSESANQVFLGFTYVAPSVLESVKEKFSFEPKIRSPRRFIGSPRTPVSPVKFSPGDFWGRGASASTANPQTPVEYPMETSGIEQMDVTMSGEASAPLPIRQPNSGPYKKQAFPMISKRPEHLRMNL

Mus musculus [9] = experiment: Half life in BALB/c mouse at 25 mg/kg, iv; format: ADME, organism-based; design: dose 25 mg/kg, route intravenous; conditions: in vivo; procedure, shortened: as §1
[10] = Cmax in BALB/c mouse at 25 mg/kg, po; format: ADME, organism-based; design: dose 25 mg/kg, route oral; conditions: in vivo; procedure, shortened: as §1
[11] = Half life in BALB/c mouse at 25 mg/kg, po; format: ADME, organism-based; design: dose 25 mg/kg, route oral; conditions: in vivo; procedure, shortened: as §1
[12] = Metabolic stability in human liver microsomes at 10 uM after 30 mins; format: ADME, Microsome; conditions: read-out: Stability
Procedure, shortened: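 Human liver microsomes with cofactors for phase I metabolism, compound at 10 µM for 30 min. Percent parent remaining measured by LC-MS/MS.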

[13] = Oral bioavailability in BALB/c mouse at 25 mg/kg; format: ADME, organism-based; conditions: in vivo
[14] = Metabolic stability in BALB/c mouse liver microsomes at 10 uM after 30 mins; format: ADME, Microsome; conditions: read-out: Stability
Procedure, shortened: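 Incubated at 10 µM for 30 min in mouse liver microsomes competent for phase I and phase II metabolism. Parent remaining quantified by LC-MS/MS, with metabolite identification.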

[15] = Tmax in BALB/c mouse at 25 mg/kg, iv; format: ADME, organism-based; design: dose 25 mg/kg, route intravenous; conditions: in vivo; procedure, shortened: as §1
Mus musculus [16] = experiment: Clearance in BALB/c mouse plasma at 25 mg/kg, iv; format: ADME, organism-based; design: dose 25 mg/kg, route intravenous; conditions: in vivo; procedure, shortened: as §1
[17] = AUC in BALB/c mouse at 25 mg/kg, po; format: ADME, organism-based; design: dose 25 mg/kg, route oral; conditions: plasma; procedure, shortened: as §1
[18] = AUC in BALB/c mouse at 25 mg/kg, iv; format: ADME, organism-based; design: dose 25 mg/kg, route intravenous; conditions: plasma; procedure, shortened: as §1
Mus musculus [19] = experiment: Volume of distribution at steady state in BALB/c mouse at 25 mg/kg, iv; format: ADME, organism-based; design: dose 25 mg/kg, route intravenous; conditions: in vivo; procedure, shortened: as §1
Plasma = experiment: Drug level in BALB/c mouse plasma at 25 mg/kg, po; format: ADME, organism-based; design: dose 25 mg/kg, route oral; conditions: in vivo; procedure, shortened: as §1
[20] = target: Proto-oncogene tyrosine-protein kinase Src (Homo sapiens) (UniProt P12931); experiment: Inhibition of SRC at 1 uM
Procedure, shortened: (§2)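 Screen against a panel of 21 kinases, percent inhibition at 1 µM compound.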

[21] = target: T1, Ribosomal protein S6 kinase beta-1; experiment: Inhibition of p70S6K at 1 uM; procedure, shortened: as §2
Target sequence in this assay (P23443 whole entry, looked up): as the sequence (P23443 whole entry) above

[22] = target: Serine/threonine-protein kinase Chk2 (Homo sapiens) (UniProt O96017); experiment: Inhibition of CHK2 at 1 uM; procedure, shortened: as §2
[23] = target: T2, Serine/threonine-protein kinase Chk1 (Homo sapiens) (UniProt O14757); experiment: Inhibition of CHK1 at 1 uM; procedure, shortened: as §2
T2 sequence (whole entry): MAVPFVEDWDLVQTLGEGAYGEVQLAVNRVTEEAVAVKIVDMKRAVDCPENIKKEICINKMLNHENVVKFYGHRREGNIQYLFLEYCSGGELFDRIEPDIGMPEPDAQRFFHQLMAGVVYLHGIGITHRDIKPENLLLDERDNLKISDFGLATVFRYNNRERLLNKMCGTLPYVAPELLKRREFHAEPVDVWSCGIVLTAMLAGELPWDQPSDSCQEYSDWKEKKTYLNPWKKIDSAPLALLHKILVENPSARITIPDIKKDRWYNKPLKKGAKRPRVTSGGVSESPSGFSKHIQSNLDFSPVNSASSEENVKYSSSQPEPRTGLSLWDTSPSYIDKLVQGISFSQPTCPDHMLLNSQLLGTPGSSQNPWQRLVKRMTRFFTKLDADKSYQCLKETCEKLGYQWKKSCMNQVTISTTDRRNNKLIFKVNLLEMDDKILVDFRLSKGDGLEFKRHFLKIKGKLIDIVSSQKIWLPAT

[24] = target: Receptor-type tyrosine-protein kinase FLT3 (Homo sapiens) (UniProt P36888); experiment: Inhibition of FLT3 at 1 uM; procedure, shortened: as §2
[25] = target: Ribosomal protein S6 kinase alpha-2 (Homo sapiens) (UniProt Q15349); experiment: Inhibition of RSK2 at 1 uM; procedure, shortened: as §2
[26] = Inhibition of PKC at 1 uM; procedure, shortened: as §2
[27] = target: Rho-associated protein kinase 2 (Homo sapiens) (UniProt O75116); experiment: Inhibition of ROCK2 at 1 uM; procedure, shortened: as §2
Rho-associated protein kinase 2 (Homo sapiens), sequence (O75116 whole entry, looked up): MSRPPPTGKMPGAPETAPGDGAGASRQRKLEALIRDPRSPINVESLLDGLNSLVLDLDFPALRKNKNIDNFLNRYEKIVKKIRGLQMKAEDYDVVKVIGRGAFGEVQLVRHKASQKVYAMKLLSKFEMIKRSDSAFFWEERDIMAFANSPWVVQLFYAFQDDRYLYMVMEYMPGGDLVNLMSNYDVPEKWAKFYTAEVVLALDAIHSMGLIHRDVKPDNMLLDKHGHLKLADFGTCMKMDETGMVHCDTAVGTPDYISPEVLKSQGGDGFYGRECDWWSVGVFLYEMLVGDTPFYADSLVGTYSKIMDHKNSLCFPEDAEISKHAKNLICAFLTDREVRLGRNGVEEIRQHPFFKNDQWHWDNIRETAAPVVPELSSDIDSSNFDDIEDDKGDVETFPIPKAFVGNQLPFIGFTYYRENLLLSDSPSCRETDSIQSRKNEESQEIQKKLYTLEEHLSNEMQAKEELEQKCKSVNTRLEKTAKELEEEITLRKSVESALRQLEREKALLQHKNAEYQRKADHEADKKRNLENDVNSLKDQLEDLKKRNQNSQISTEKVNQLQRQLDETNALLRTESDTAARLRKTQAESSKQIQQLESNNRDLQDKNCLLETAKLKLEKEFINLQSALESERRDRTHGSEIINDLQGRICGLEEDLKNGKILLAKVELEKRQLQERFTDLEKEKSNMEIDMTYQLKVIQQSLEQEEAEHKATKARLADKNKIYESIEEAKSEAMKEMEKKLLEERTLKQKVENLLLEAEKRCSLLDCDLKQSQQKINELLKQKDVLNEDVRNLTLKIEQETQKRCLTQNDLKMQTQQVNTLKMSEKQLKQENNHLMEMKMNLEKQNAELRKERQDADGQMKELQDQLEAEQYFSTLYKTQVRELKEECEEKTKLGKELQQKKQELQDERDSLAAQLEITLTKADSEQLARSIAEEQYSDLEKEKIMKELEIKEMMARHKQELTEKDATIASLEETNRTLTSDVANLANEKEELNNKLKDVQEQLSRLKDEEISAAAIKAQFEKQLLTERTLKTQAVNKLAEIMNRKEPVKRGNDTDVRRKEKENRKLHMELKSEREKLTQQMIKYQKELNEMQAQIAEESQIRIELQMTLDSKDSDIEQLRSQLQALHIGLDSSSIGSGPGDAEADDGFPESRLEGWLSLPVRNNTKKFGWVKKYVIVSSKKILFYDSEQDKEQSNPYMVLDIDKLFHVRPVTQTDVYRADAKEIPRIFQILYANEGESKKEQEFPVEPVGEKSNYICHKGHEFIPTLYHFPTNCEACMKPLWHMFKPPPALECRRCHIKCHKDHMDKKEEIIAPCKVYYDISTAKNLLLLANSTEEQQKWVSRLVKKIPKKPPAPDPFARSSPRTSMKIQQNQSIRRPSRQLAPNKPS

RAC-beta serine/threonine-protein kinase, sequence (P31751 whole entry): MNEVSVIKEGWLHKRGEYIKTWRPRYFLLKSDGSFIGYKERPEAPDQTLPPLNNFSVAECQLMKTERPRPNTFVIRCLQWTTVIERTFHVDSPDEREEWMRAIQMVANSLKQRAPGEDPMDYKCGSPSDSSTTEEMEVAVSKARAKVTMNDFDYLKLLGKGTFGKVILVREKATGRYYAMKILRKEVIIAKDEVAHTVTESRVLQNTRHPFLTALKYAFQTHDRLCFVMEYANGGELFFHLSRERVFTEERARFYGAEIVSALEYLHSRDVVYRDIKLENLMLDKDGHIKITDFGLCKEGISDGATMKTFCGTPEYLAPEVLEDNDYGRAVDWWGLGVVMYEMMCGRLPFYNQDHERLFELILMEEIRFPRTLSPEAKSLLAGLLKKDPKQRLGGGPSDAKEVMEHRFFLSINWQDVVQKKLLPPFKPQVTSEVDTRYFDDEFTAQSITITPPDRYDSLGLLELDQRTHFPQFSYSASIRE
Serine/threonine-protein kinase Chk2 (Homo sapiens), sequence (O96017 whole entry): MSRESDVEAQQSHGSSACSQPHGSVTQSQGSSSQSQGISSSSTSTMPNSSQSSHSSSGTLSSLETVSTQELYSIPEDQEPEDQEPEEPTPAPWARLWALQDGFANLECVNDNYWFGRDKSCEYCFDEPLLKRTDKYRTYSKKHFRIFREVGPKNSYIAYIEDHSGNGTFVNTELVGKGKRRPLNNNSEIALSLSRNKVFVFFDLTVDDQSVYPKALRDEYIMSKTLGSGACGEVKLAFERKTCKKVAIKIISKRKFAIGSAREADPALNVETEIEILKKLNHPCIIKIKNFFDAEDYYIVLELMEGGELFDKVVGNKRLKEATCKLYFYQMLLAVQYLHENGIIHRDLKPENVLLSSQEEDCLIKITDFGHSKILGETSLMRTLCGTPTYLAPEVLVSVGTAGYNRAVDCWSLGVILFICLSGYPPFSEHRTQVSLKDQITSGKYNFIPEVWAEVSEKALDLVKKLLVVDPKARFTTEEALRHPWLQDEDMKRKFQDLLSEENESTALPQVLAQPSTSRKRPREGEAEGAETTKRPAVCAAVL
Ribosomal protein S6 kinase alpha-2 (Homo sapiens), sequence (Q15349 whole entry): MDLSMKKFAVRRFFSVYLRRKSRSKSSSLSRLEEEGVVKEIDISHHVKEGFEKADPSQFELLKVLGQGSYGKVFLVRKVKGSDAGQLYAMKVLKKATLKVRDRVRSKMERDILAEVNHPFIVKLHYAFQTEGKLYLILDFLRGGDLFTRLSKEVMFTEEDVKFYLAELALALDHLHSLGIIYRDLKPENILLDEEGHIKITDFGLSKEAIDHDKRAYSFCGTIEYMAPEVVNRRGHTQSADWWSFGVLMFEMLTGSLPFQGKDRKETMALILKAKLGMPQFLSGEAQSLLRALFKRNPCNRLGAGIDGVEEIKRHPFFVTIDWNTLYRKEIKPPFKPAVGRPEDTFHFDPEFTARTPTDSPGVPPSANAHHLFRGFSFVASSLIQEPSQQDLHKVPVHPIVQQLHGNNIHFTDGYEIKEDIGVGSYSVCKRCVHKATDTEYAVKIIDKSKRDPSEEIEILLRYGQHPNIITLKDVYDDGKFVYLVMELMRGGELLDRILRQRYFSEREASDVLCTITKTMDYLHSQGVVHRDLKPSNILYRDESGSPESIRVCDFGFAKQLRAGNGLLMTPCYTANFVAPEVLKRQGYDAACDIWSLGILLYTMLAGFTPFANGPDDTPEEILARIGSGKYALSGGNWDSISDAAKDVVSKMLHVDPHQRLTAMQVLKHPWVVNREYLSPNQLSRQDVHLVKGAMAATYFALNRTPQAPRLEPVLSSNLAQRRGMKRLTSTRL
Proto-oncogene tyrosine-protein kinase Src (Homo sapiens), sequence (P12931 2-536 limits assumed): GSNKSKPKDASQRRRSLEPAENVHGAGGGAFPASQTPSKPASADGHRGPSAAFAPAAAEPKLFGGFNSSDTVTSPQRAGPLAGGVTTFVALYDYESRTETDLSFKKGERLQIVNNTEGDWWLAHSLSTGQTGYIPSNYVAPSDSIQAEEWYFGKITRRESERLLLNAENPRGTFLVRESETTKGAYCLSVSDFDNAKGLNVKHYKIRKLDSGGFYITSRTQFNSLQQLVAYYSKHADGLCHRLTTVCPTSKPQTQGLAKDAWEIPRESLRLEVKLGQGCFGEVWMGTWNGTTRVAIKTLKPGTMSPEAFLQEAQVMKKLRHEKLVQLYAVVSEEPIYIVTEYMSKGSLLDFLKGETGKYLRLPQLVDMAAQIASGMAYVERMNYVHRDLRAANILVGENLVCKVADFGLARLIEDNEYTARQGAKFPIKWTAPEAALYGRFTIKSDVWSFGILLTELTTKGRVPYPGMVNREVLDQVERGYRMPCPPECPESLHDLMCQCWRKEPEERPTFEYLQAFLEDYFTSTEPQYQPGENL

| Structure (SMILES) | IC50 [1] [nM] | IC50 [3] [nM] | IC50 [2] [nM] | also measured |
| --- | --- | --- | --- | --- |
| NCC1CCN(c2ncnc3[nH]ccc23)CC1 | 460 | 770 | 32000 | – |
| NC1(Cc2ccc(Cl)cc2)CCN(c2ncnc3[nH]ccc23)CC1 | – | – | 12000 | Cmax [6]: 6360 nM; Tmax [7]: 30 min; IC50 [5]: 5000 nM; IC50 [8]: 120 nM; t1/2 (Mus musculus [9]): 57 min; Cmax [10]: 432 nM; half-life [11]: 34.2 min; remaining at 0.5 h, 10 µM [12]: 79%; bioavailability [13]: 8.5%; remaining at 0.5 h, 10 µM [14]: 87%; Tmax [15]: 4.98 min; clearance (Mus musculus [16]): 0.325 L/h; AUC [17]: 0.392 µM·h; AUC [18]: 4.62 µM·h; Vdss (Mus musculus [19]): 0.25 L; concentration (Plasma): 432 nM |
| NC(=O)C1CCN(c2ncnc3[nH]cnc23)CC1 | – | 41000 | – | – |
| NCC1CCN(c2ncnc3[nH]ncc23)CC1 | 2400 | 920 | > 50000 | – |
| NC1CCN(c2ccnc3[nH]ccc23)CC1 | 1930 | 880 | 31000 | – |
| Cc1nc2ncnc(N3CCC(N)CC3)c2[nH]1 | – | 110000 | – | – |
| c1nc(N2CCCCC2)c2nc[nH]c2n1 | – | 59000 | – | – |
| NCC1CCN(c2ncnc3[nH]cnc23)CC1 | 890 | 290 | > 50000 | – |
| NC1CCN(c2ncnc3[nH]ncc23)CC1 | 7300 | 830 | 38000 | – |
| O=S(=O)(NCCNC/C=C/c1ccc(Br)cc1)c1cccc2cnccc12 | 5300 | – | 18000 | – |

More lines, main results first:

| IC50 [1] [nM] | IC50 [3] [nM] | Structure (SMILES) | IC50 [2] [nM] | also measured |
| --- | --- | --- | --- | --- |
| 286 | 25 | NC1(Cc2ccc(Cl)cc2)CCN(c2ncnc3[nH]cnc23)CC1 | > 50000 | Selectivity ratio [4]: 11 |
| 726 | 246 | NC(c1ccccc1)C1CCN(c2ncnc3[nH]ccc23)CC1 (stereo not given) | 38000 | – |
| 23 | 7 | NC1(c2ccc(Cl)cc2)CCN(c2ncnc3[nH]cnc23)CC1 | > 50000 | – |
| 9 | 5 | NCC1(Cc2ccc(Cl)cc2)CCN(c2ncnc3[nH]ccc23)CC1 | 15000 | IC50 [5]: 4300 nM |
| 3 | 16 | NCC1(c2ccc(Cl)cc2)CCN(c2ncnc3[nH]cnc23)CC1 | 5700 | – |
| 1550 | 180 | NC1CCN(c2ncnc3[nH]ccc23)CC1 | 48000 | – |
| 27 | 71 | NC(c1ccc(Cl)cc1)C1CCN(c2ncnc3[nH]cnc23)CC1 (stereo not given) | 23000 | – |
| 5 | 8 | NCC1(c2ccc(Cl)cc2)CCN(c2ncnc3[nH]ccc23)CC1 | 1000 | inhibition [20]: > 60%; inhibition [21]: > 60%; IC50 [5]: 520 nM; inhibition [22]: > 60%; inhibition [23]: > 60%; inhibition [24]: > 60%; inhibition [25]: > 60%; inhibition [26]: > 60%; inhibition [27]: > 60% |
| 15 | 7 | NC1(c2ccc(Cl)cc2)CCN(c2ncnc3[nH]ccc23)CC1 | 8000 | IC50 [5]: 4700 nM |
| 3 | 25 | NCC1(c2ccc(Cl)cc2)CCN(c2ccnc3[nH]ccc23)CC1 | 16000 | – |
| 54 | 25 | NC(c1ccc(Cl)cc1)C1CCN(c2ncnc3[nH]ccc23)CC1 (stereo not given) | 7400 | IC50 [5]: 6000 nM |
| 7 | 3 | NCC1(Cc2ccc(Cl)cc2)CCN(c2ncnc3[nH]cnc23)CC1 | 20000 | – |
| 3 | 12 | NC(c1ccc(Cl)cc1)C1CCN(c2ccnc3[nH]ccc23)CC1 (stereo not given) | 5300 | IC50 [5]: 3500 nM |
